Numbering of substitutions follows the chain as printed. “And” between values parts separate entries of the source, which are not always exact repeats. Equal values may be shown once.
Experiments:
rM1 receptor = molecular target: T1, rM1 receptor (Rattus norvegicus, UniProt P08482); experiment: Calcium mobilization assay, CHO-K1 cells stably expressing rM1; type: cell-based
T1 sequence (P08482 1-460): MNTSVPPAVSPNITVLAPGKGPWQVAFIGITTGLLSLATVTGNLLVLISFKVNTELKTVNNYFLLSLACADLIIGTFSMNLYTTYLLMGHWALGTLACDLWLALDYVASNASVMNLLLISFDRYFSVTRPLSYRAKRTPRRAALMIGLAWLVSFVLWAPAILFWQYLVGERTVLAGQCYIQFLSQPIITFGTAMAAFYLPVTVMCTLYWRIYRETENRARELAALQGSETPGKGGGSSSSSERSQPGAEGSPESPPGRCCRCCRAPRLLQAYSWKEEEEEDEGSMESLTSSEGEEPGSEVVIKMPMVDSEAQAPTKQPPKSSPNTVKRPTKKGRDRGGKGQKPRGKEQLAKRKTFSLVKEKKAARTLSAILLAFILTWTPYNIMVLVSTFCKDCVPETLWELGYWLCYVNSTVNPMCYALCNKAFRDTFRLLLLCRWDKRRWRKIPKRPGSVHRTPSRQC

rM4 = molecular target: T2, rM4 (Rattus norvegicus, UniProt P08485); experiment: Calcium mobilization assay, agonist mode, M4; type: cell-based; settings: up to 30 μM
T2 sequence (P08485 1-478): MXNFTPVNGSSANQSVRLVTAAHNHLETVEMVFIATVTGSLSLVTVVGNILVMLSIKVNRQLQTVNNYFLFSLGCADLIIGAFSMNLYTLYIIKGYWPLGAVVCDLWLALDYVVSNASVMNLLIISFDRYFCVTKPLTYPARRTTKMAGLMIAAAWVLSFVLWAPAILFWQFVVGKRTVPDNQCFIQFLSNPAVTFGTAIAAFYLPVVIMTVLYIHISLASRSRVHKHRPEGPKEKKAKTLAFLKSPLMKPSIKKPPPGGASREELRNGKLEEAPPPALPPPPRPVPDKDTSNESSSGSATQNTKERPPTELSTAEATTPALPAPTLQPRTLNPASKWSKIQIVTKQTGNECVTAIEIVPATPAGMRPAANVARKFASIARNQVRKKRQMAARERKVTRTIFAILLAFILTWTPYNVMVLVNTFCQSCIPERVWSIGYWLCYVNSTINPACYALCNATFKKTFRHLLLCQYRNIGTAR
Method in brief: (§1)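 CHO-K1 cells stably expressing hM2/Gqi5 or rM4/Gqi5 (6 × 10^4 cells/well), or hM3 or hM5 (5 × 10^4 cells/well), were cultured overnight at 37 °C in 5% CO2. Cells were loaded with 2 μM Fluo-4 AM for 1 h at 37 °C in HBSS with 20 mM HEPES and 2.5 mM probenecid, pH 7.4. Eight-point test compound concentration series were added at 19 s of a 130 s read. Calcium flux was read as fluorescence fold over basal.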

hM5 = molecular target: T3, hM5 (Homo sapiens, UniProt P08912); experiment: Calcium mobilization assay, agonist mode, M5; type: cell-based; settings: up to 30 μM
T3 sequence (P08912 1-532): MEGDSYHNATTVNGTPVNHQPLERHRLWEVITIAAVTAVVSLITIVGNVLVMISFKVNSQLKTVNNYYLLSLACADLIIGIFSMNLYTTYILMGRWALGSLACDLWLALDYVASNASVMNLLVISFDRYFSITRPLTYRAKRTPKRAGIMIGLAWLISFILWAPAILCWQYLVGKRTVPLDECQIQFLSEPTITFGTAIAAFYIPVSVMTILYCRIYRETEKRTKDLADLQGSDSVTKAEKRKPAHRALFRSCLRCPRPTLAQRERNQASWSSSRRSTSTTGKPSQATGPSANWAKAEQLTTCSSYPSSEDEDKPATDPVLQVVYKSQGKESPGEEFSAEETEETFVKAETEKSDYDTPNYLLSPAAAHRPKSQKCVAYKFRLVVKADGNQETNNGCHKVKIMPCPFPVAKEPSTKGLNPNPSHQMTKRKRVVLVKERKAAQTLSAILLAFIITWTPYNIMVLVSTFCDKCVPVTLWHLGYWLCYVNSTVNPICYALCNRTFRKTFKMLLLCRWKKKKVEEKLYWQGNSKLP
Method in brief: as §1

M2 = molecular target: T4, M2 (Homo sapiens, UniProt P08172); experiment: [3H]-NMS competition binding, M2 CHO membranes; settings: concentrations well above those required to fully activate M1
T4 sequence (P08172 1-466): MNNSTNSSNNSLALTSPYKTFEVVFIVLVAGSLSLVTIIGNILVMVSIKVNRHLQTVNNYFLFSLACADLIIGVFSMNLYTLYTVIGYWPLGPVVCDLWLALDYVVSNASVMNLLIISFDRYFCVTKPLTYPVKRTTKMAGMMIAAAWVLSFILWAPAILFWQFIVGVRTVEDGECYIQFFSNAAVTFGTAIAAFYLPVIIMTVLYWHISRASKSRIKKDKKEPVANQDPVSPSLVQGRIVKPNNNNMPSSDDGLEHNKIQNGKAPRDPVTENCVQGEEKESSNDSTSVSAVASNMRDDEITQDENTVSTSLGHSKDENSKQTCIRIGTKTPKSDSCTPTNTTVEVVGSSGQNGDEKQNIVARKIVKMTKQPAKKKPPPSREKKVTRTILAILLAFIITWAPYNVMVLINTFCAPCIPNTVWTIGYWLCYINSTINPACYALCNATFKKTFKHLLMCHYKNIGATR

M5 = molecular target: T5, M5 (Homo sapiens, UniProt P08912); experiment: [3H]-NMS competition binding, M5 CHO membranes; settings: concentrations well above those required to fully activate M1
T5 sequence (P08912 1-532): T3 sequence (P08912 1-532)

rM1 E401H = molecular target: T6, rM1 E401H (Rattus norvegicus, UniProt P08482, E401H); experiment: Calcium mobilization, rM1 E401H mutant CHO-K1 cells; type: cell-based
T6 sequence (P08482 1-460 E401H): T1 sequence (P08482 1-460) with E401H
Method in brief: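 CHO-K1 cells were transiently transfected overnight at 37 °C with 10 μg of mutant rat M1 cDNA in pcDNA3.1+ using Fugene 6, then plated for the calcium assay. They were loaded with 2 μM Fluo-4 AM for 1 h at 37 °C in HEPES/probenecid-buffered HBSS, pH 7.4. Test compound dose–response series were added at 19 s. Calcium mobilization was measured as fluorescence increase over basal.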

- EC50 (rM1 receptor): 152 nM
- ACh Max efficacy (rM1 receptor; rM1 CHO-K1, calcium mobilization): 85 % ACh Max and 85.01 % ACh Max
- Schild analysis: shift of dose-response curve with increasing atropine (rM1 receptor; rM1 cells, fixed increasing concentrations of atropine): rightward shift with diminished efficacy
- agonist activity at M4 (rM4): no activity
- agonist activity at M5 (hM5): no activity
- reduction of [3H]-NMS binding to M2 (M2): did not reduce
- reduction of [3H]-NMS binding to M5 (M5): did not reduce
- EC50 (rM1 E401H): 1210 nM
- Emax (rM1 E401H; CHO-K1, read-out: E401H mutant Emax): 29.4%
SMILES: CCOC(=O)N1CCC(NCCNC(=O)c2ccccc2)CC1 [VU0184670, ethyl 4-(2-benzamidoethylamino)piperidine-1-carboxylate]
